Assay results pooled from the literature.
Lines come from different studies, so protocols differ.
DRD3: D(3) dopamine receptor (DRD3, Homo sapiens, UniProt P35462)
HDAC5: Histone deacetylase 5 (HDAC5, Homo sapiens, UniProt Q9UQL6)
SLC6A3: Sodium-dependent dopamine transporter (SLC6A3, Homo sapiens, UniProt Q01959)

SMILES	target	read-out	mode	method	setting	IC50
Cc1[nH]c(C)c(S(=O)(=O)Nc2ccc(C(F)(F)F)c(Cl)c2)c1C(=O)N1CCCC1	DRD3	β-arrestin recruitment	antagonist	–	–	2.8 µM
COc1c(Cl)cccc1Nc1c(-c2ccncc2OC[C@@H]2COCCO2)[nH]c2c1C(=O)NCC2	Discoidin domain-containing receptor 2 (DDR2, Homo sapiens, UniProt Q16832)	cell-free assay	–	TR-FRET	–	0.0533 µM
COc1ccc(N(Cc2csc(-c3ccc(Br)cc3)n2)C(=O)CCCCCC(=O)NO)cc1	HDAC5	enzyme activity	inhibitor	–	–	> 10 µM
O[C@@H]1[C@H](O)[C@@H]2C[C@@H]2[C@H]1n1cnc2c(NCCC3CC3)ncnc21	SLC6A3	transporter uptake	inhibitor	radiometric	–	9.3 µM
CCc1ccc(NS(=O)(=O)c2c(C)[nH]c(C)c2C(=O)N2CCC(F)(F)C2)cc1Cl	DRD3	β-arrestin recruitment	antagonist	–	–	5.2 µM
COc1ccc(N(Cc2nc(-c3ccc(F)cc3)cs2)C(=O)CCCCCC(=O)NO)cc1	HDAC5	enzyme activity	inhibitor	–	–	> 10 µM
CN(C)C(=O)c1cc2cnc(Nc3ccc(-c4cccc5c(=O)cc(N6CCOCC6)oc45)cc3)nc2n1C1CCCC1	DNA-dependent protein kinase catalytic subunit (PRKDC, Homo sapiens, UniProt P78527)	enzyme activity	inhibitor	–	–	0.202 µM
O=C(Nc1ccc2[nH]c(=O)oc2c1)C(=O)N1CCC(Cc2ccc(F)cc2)CC1	Glutamate NMDA receptor; GRIN1/GRIN2B (GRIN1/GRIN2B, Homo sapiens, UniProt Q05586+Q13224)	ion current	–	two-electrode voltage clamp	oocytes	0.029 µM
NS(=O)(=O)c1ccc(Nc2nc(-c3cc4cc(Br)ccc4oc3=O)cs2)c(Br)c1	Carbonic anhydrase 12 (CA12, Homo sapiens, UniProt O43570)	enzyme activity	inhibitor	absorbance	–	6.18 µM
Cc1cc(O)c(-c2ccc([C@@H](C)CN(C)C)cc2)c2c1[nH]c(=O)c1sccc12	Cyclin-dependent kinase 12, with cyclin K (CDK12, Homo sapiens, UniProt Q9NYV4)	enzyme activity	inhibitor	–	–	> 1 µM
CCCN(CCC)S(=O)(=O)c1ccc(C(=O)O)cc1	Taste receptor type 2 member 16 (TAS2R16, Homo sapiens, UniProt Q9NYV7, N96T)	inositol phosphate	antagonist	TR-FRET	–	2180 µM
CNc1nc(C#Cc2ccc(Cl)s2)nc2c1ncn2[C@H]1[C@H](O)[C@H](O)[C@]2(C(=O)OC)C[C@H]12	SLC6A3	transporter uptake	inhibitor	radiometric	–	0.38 µM
Cc1[nH]c(C)c(S(=O)(=O)Nc2cc(Cl)cc(Cl)c2Cl)c1C(=O)N1CCC(F)(F)C1	DRD3	β-arrestin recruitment	antagonist	–	–	12 µM
NC(=O)c1nnn(Cc2cc(Cl)c(C(=O)c3ccc(Cl)cc3)c(Cl)c2)c1N	SLC6A3	transporter uptake	inhibitor	–	–	0.069 µM
O=C(NO)c1ccc(Cn2cnc3c(Nc4ccc(Cl)cc4)ncnc32)cc1	HDAC5	enzyme activity	inhibitor	–	–	0.473 µM
Cc1[nH]c(C)c(S(=O)(=O)Nc2ccc(C(F)(F)F)c(Cl)c2)c1C(=O)N1CCc2ccccc21	DRD3	G protein activation	antagonist	BRET	–	21 µM
